Measured values from different studies.
Lines come from different studies, so protocols differ.
Organism: Plasmodium falciparum
Effect on: parasite growth

With `CNCC[C@H](Oc1cccc2ccccc12)c1cccs1` the IC50 was 0.706 µM (NF54; blood stage).
For `Cc1ccc(N(C)c2ccc(NC(=O)CN(C)c3ccccc3N3CCCC3=O)cc2)nc1`, the EC50 was 4 µM (3D7; 72 h, blood stage).
`Cc1nnc(-c2ccc3ccn(CC(=O)Nc4ccccn4)c3c2)o1` has an EC50 of 4.25 to 4.78 µM (3D7; 72 h, blood stage).
`CCN(c1ccc(C)cc1)c1ccc(NC(=O)CN(C)c2ccccc2N2CCCC2=O)cn1` has an EC50 of 0.004 µM (3D7; 72 h, blood stage).
The EC50 of `COc1cc(/C=C/C(=O)C(=Cc2ccc(O)cc2)C(=O)/C=C/c2ccc(O)c(OC)c2)ccc1O` is reported as 4.35 µM (3D7; blood stage).
`COC1=CC(c2ccc[nH]2)=N/C1=C\c1cc(Cc2ccc(OC)cc2)c(-c2ccc(OC)cc2)[nH]1` gave an IC50 of 0.089 µM (SYBR Green; D6; 72 h, blood stage).
`CC(=O)[C@@]1(O)[C@H](O)C[C@H]2[C@@H]3CCC4=CC(=O)CC[C@]4(C)[C@H]3CC[C@@]21C` has an IC50 of 0.142 µM (SYBR Green; 3D7; blood stage).
`CC(C)N(c1ccc(NC(=O)CN(C)c2ccccc2N2CCCC2=O)cc1)c1ccc(Cl)c(F)c1` has an EC50 of 0.039 µM (3D7; 72 h, blood stage).
`COc1cc(/C=C2\CCC/C(=C\c3ccc(O)c(OC)c3)C2=O)ccc1O` has an EC50 of 0.2 µM (3D7; blood stage).
The EC50 of `Cc1ccc(N(C)c2ccc(NC(=O)CN(C)c3ccccc3N3CCCC3=O)c(F)c2)cc1` is reported as 0.003 µM (3D7; 72 h, blood stage).
For `Cc1[nH]c(/C=C2\N=C(c3ccc[nH]3)C=C2OCc2ccccc2)cc1Cc1ccc(Cl)cc1`, the IC50 was 0.00998 µM (SYBR Green; D6; 72 h, blood stage).
The EC50 of `COc1cc(/C=C/c2cc(/C=C/c3ccc(O)c(OC)c3)n(-c3ccc(Cl)cc3Cl)n2)ccc1O` is reported as 3.29 µM (3D7; blood stage).
The IC50 of `Cc1[nH]c(/C=C2\N=C(c3ccc[nH]3)C=C2OC(C)C)cc1Cc1ccc(Cl)cc1` is reported as 0.00375 µM (SYBR Green; D6; 72 h, blood stage).
The EC50 of `CC(C(=O)Nc1ccccc1Cl)n1ccc2ccc(-c3cnn(C)c3)cc21` (stereo not drawn) is reported as 1.12 µM (3D7; 72 h, blood stage).
`Cc1ccc(N(c2ccc(NC(=O)CN(C)c3ccccc3N3CCCC3=O)cc2)C(C)C)cc1` gave an EC50 of 0.005 µM (3D7; 72 h, blood stage).
With `C[C@H]1Cc2c([nH]c3cc(Cl)c(F)cc23)[C@@]2(N1)C(=O)Nc1ccc(Cl)cc12` the EC50 was 0.0007 µM (DD2; 72 h, blood stage).
For `COC1=C(OC)/C(=C/c2cc(-c3ccc(OC(F)(F)F)cc3)c(C)[nH]2)N=C1c1ccc[nH]1`, the IC50 was 0.521 µM (SYBR Green; D6; 72 h, blood stage).
For `COc1cc(/C=C/C(=O)C(=Cc2cccc(O)c2)C(=O)/C=C/c2ccc(O)c(OC)c2)ccc1O`, the EC50 was 1.15 µM (3D7; blood stage).
For `CCOC1=CC(c2ccc[nH]2)=N/C1=C\c1cc(Cc2ccc(OC(F)(F)F)cc2)c(C)[nH]1`, the IC50 was 0.00689 µM (SYBR Green; D6; 72 h, blood stage).
The EC50 of `Cc1ccc(Oc2ccc(NC(=O)C(C)(C)Nc3ccccc3N3CCCC3=O)cc2)cc1` is reported as > 10 µM (3D7; 72 h, blood stage).
The EC50 of `COc1cc(/C=C/C(=O)C(=Cc2ccc([N+](=O)[O-])cc2)C(=O)/C=C/c2ccc(O)c(OC)c2)ccc1O` is reported as 2.77 µM (3D7; blood stage).
`Cc1ccc(Oc2ccc(NC(=O)COc3ccccc3N3CCCC3=O)cc2)cc1` has an EC50 of 1.57 µM (3D7; 72 h, blood stage).
The IC50 of `COC1=CC(c2ccc[nH]2)=N/C1=C\c1cc(Cc2ccc(OC(F)(F)F)cc2)c(C)[nH]1` is reported as 0.00317 µM (SYBR Green; D6; 72 h, blood stage).
With `COc1cc(NC(C)CCCN)c2ncccc2c1` (stereo not drawn) the inhibition was 100% (100 µM, gametocyte).
With `Cc1nnc(-c2ccc3ccn(CC(=O)Nc4cccnc4)c3c2)o1` the EC50 was 4.25 to 4.78 µM (3D7; 72 h, blood stage).
With `CCC1=C(CC)/C(=C/c2cc(Cc3ccc(Cl)cc3)c(C)[nH]2)N=C1c1ccc[nH]1` the IC50 was 0.343 µM (SYBR Green; D6; 72 h, blood stage).
For `CO[C@H]1/C=C/O[C@@]2(C)Oc3c(C)c(O)c4c(O)c(c(/C=N/N5CCN(C6CCCC6)CC5)c(O)c4c3C2=O)NC(=O)/C(C)=C\C=C\[C@H](C)[C@H](O)[C@@H](C)[C@@H](O)[C@@H](C)[C@H](OC(C)=O)[C@@H]1C`, the IC50 was 0.24 µM (NF54; blood stage).
`COC1=CC(c2ccc[nH]2)=N/C1=C\c1[nH]c(C)cc1Cc1ccc(OC(F)(F)F)cc1` gave an IC50 of 0.00248 µM (SYBR Green; D6; 72 h, blood stage).
`COc1ccnn1-c1ccccc1NCC(=O)Nc1ccc(Oc2ccc(C)cc2)cc1` gave an EC50 of > 10 µM (3D7; 72 h, blood stage).
For `CCN(CC)CCOc1ccc2c(c1)C(=O)c1cc(OCCN(CC)CC)ccc1-2`, the IC50 was 1.54 µM (SYBR Green; 3D7; blood stage).
